pKi: −log10 of the molar value.
Tests used:
[1] = molecular target: T1, 5-hydroxytryptamine receptor 1A (Rattus norvegicus, UniProt P19327); assay: Binding affinity was determined against 5-hydroxytryptamine 1A receptor using […]
T1 sequence (P19327 whole entry): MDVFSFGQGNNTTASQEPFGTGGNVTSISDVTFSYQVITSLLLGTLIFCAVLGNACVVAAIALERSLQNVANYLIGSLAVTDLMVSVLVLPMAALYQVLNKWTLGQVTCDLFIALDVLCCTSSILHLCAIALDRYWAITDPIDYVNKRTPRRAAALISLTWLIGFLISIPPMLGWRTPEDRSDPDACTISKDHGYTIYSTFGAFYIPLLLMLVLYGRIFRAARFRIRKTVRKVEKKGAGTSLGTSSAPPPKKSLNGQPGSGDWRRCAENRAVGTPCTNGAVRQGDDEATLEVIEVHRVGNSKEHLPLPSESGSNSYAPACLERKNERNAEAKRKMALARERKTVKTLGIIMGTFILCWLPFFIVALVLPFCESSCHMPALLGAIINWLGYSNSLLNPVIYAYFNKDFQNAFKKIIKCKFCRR

Rattus norvegicus [2] = assay: Conditioned avoidance response activity was determined by the ability to block the conditioned avoidance of a foot shock at 5 mg/kg(ip); type: functional
Summary of the method: (§1)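 Male Fischer 344 rats (300–500 g) trained on a discrete-trial single-lever task, pressing the lever to avoid an impending shock; block of responding read at time of peak effect. Escape loss = percent of animals failing to escape the shock; >20% escape loss with CAR inhibition taken as potential for sedation.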

Rattus norvegicus [3] = assay: Percentage of animals failing to escape shock was measured, affording a rough index for nonspecific sedation at 5 mg/kg(ip)
[4] = Stability half-life at pH-2; type: physicochemical
Summary of the method: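 Half-life measured in solution at pH 2, about 3 × 10⁻³ M compound in citric acid–phosphate buffer at 22 °C.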

Rattus norvegicus [5] = assay: Conditioned avoidance response activity was determined by the ability to block the conditioned avoidance of a foot shock at 15 mg/kg(ip); type: functional; summary of the method: as §1

| Compound | pKi [1] | inhibition in vivo at 5 mg/kg (Rattus norvegicus [2]) [%] | Esc loss (Rattus norvegicus [3]) [%] | half-life [4] [min] | inhibition in vivo at 15 mg/kg (Rattus norvegicus [5]) [%] |
| --- | --- | --- | --- | --- | --- |
| COc1ccccc1N1CCN(Cc2ccc(CN(C(C)=O)C(C)C)n2C)CC1.O=C(O)CCC(=O)O | 7.80 | 8 | 0 | – | – |
| COc1ccccc1N1CCN(Cc2ccc(CN(C)S(C)(=O)=O)n2C)CC1.O=C(O)CCC(=O)O | 7.96 | 23 | 4 | 172 | – |
| COc1ccccc1N1CCN(CCc2ccc(C(=O)C(=O)N3CCCCC3)n2C)CC1.O=C(O)CCC(=O)O | 7.60 | 45 | 26 | – | – |
| COc1ccccc1N1CCN(Cc2ccc(CNC(C)=O)n2C)CC1.O=C(O)CCC(=O)O | – | 14 | 3 | – | – |
| CNC(=O)c1ccc(CN2CCN(c3ccccc3OC(C)C)CC2)n1C.O=C(O)CCC(=O)O | 7.24 | 15 | 0 | 4340 | – |
| CC(C)NC(=O)c1ccc(CN2CCN(c3ccccc3OC(C)C)CC2)n1C.O=C(O)CCC(=O)O | 7.32 | 1 | 0 | 22900 | – |
| COc1ccccc1N1CCN(Cc2ccc(CN(Cc3ccccc3)C(=O)c3ccccc3)n2C)CC1.O=C(O)CCC(=O)O | – | 8 | 0 | – | – |
| COc1ccccc1N1CCN(Cc2ccc(CN(C)S(=O)(=O)C(C)C)n2C)CC1.O=C(O)CCC(=O)O | 7.41 | 6 | 0 | 130 | – |
| CCCCS(=O)(=O)N(C)Cc1ccc(CN2CCN(c3ccccc3OC(C)C)CC2)n1C.O=C(O)CCC(=O)O | 7.74 | 2 | 0 | 150 | – |
| CC(C)Oc1ccccc1N1CCN(Cc2ccc(CN(C)S(C)(=O)=O)n2C)CC1.O=C(O)CCC(=O)O | – | 8 | 0 | 222 | – |
| COc1ccccc1N1CCN(Cc2ccc(CN(Cc3ccccc3)C(C)=O)n2C)CC1.O=C(O)CCC(=O)O | – | 3 | 0 | – | – |
| CC(C)Oc1ccccc1N1CCN(Cc2ccc(CN(C(=O)C(C)C)C(C)C)n2C)CC1.O=C(O)CCC(=O)O | 8.72 | 0 | 0 | – | – |
| CCCCC(=O)N(C)Cc1ccc(CN2CCN(c3ccccc3OC)CC2)n1C.O=C(O)CCC(=O)O | 8.35 | 2 | 1 | – | – |
| CCCCC(=O)N(C)Cc1ccc(CN2CCN(c3ccccc3OC(C)C)CC2)n1C.O=C(O)CCC(=O)O | 9.60 | 4 | 0 | – | – |
| COc1ccccc1N1CCN(Cc2ccc(CN(C)C(C)=O)n2C)CC1.O=C(O)CCC(=O)O | 7.41 | 52 | 2 | – | – |
| CC(C)Oc1ccccc1N1CCN(Cc2ccc(CN(C)S(=O)(=O)C(C)C)n2C)CC1.O=C(O)CCC(=O)O | 8.24 | – | 0 | – | 0 |
| CC(C)Oc1ccccc1N1CCN(Cc2ccc(CN(C)C(=O)C(C)C)n2C)CC1.O=C(O)CCC(=O)O | 9.08 | 3 | 0 | 64 | – |
| CCCCS(=O)(=O)N(C)Cc1ccc(CN2CCN(c3ccccc3OC)CC2)n1C.O=C(O)CCC(=O)O | 8.15 | 7 | 1 | 222 | – |
| CC(C)Oc1ccccc1N1CCN(Cc2ccc(C(=O)N3CCCCC3)s2)CC1.O=C(O)CCC(=O)O | 8.38 | 56 | 18 | – | – |
| CC(C)Oc1ccccc1N1CCN(CCc2ccc(C(=O)C(=O)N3CCOCC3)n2C)CC1.O=C(O)CCC(=O)O | 8.03 | 2 | 0 | 5100 | – |
| CC(C)Oc1ccccc1N1CCN(Cc2ccc(CN(C(=O)C3CCCCC3)C(C)C)n2C)CC1.O=C(O)CCC(=O)O | 8.33 | 13 | 0 | – | – |

| Compound | pKi [1] | inhibition in vivo at 5 mg/kg (Rattus norvegicus [2]) [%] | Esc loss (Rattus norvegicus [3]) [%] | half-life [4] [min] | inhibition in vivo at 15 mg/kg (Rattus norvegicus [5]) [%] |
| --- | --- | --- | --- | --- | --- |
| COc1ccccc1N1CCN(Cc2ccc(CN(C(=O)C3CCCCC3)C(C)C)n2C)CC1.O=C(O)CCC(=O)O | 7.96 | 36 | 26 | – | – |
| CC(=O)N(C)Cc1ccc(CN2CCN(c3ccccc3OC(C)C)CC2)n1C.O=C(O)CCC(=O)O | 7.92 | 63 | 2 | 70 | – |
| COc1ccccc1N1CCN(Cc2ccc(CN3CCCCCC3=O)o2)CC1.O=C(O)CCC(=O)O | 7.57 | – | 11 | – | 93 |
| O=C(O)CCC(=O)O.O=C1CCCCN1Cc1ccc(CN2CCN(c3cccc4ccoc34)CC2)s1 | 10.15 | 63 | 5 | – | – |
| CC(C)Oc1ccccc1N1CCN(CC2CC(CN3CCCCC3=O)=NO2)CC1 (configuration not stated) | 8.00 | 69 | 20 | – | – |
| CCCN(Cc1ccc(CN2CCN(c3ccccc3OC)CC2)n1C)S(=O)(=O)c1ccccc1 | – | – | 0 | – | 0 |
| CC(C)Oc1ccccc1N1CCN(CC2CC(CO)=NO2)CC1 (configuration not stated) | 6.92 | 96 | 26 | 3650 | – |
| CC(C)Oc1ccccc1N1CCN(Cc2cc(CO)no2)CC1 | – | 29 | 1 | 3460 | – |
| COc1ccccc1N1CCN(Cc2ccc(CN(C(C)C)S(C)(=O)=O)n2C)CC1 | – | 1 | 0 | – | – |
| CC(C)Oc1ccccc1N1CCN(Cc2ccc(C(=O)N3CCCCCC3)s2)CC1.Cl | 8.49 | 8 | 3 | – | – |
| CC(C)Oc1ccccc1N1CCN(Cc2cc(CN3CCCCC3=O)no2)CC1.Cl | 7.03 | 0 | 0 | 1100 | – |
| COc1ccccc1N1CCN(Cc2ccc(CCN3CCCCC3=O)n2C)CC1.Cl | – | 75 | 9 | < 7 | – |
| CC(C)Oc1ccccc1N1CCN(Cc2cc(C(=O)N3CCCCC3)cs2)CC1.Cl | 8.60 | 72 | 34 | – | – |
| CC(C)Oc1ccccc1N1CCN(Cc2ccc(CCN3CCCCC3=O)n2C)CC1.Cl | – | 77 | 27 | < 13 | – |
| CC(C)Oc1ccccc1N1CCN(Cc2ccc(C(=O)N3CCCCC3)n2C)CC1.Cl | – | – | 5 | – | 56 |
| Cl.O=C(c1ccc(CN2CCN(c3cccc4ccoc34)CC2)s1)N1CCCCC1 | 9.20 | 3 | 0 | – | – |
| CC(C)Oc1ccccc1N1CCN(Cc2cc(C(=O)N3CCCCCC3)cs2)CC1.Cl | 9.39 | 45 | 4 | – | – |
| CC(C)Oc1ccccc1N1CCN(Cc2ccc(CN3CCCCC3=O)s2)CC1.Cl | 8.51 | 58 | 3 | – | – |
| CC(C)Oc1ccccc1N1CCN(Cc2cccc(CN3CCCCC3=O)n2)CC1.Cl | 6.08 | 85 | 15 | 4220 | – |
| CC(C)Oc1ccccc1N1CCN(Cc2cccc(C(=O)N3CCCCC3)c2)CC1 [MAZAPERTINE] | – | 98 | – | – | – |
